Shown are actives, neighbours in structure and some others; about 4.2% of the full set was active somewhere.
Fh CTSL1 inh: cathepsin L1 inhibition, PFM18AAP counter-screen; recombinant F. hepatica cathepsin L1, Z-Leu-Arg-MCA fluorescence; inhibition, % at 5.96 µM; 300,000 tested, 0.49% active;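 active = inhibition above the mean of all tested compounds plus 3 SD, set per screening campaign, cut at about 17% in these data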;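 note: 0% = plate median of test compound wells and 100% = 1 µM Z-Phe-Ala-diazomethylketone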
M18AAP inhibitor: blocks P. falciparum M18 aspartyl aminopeptidase; recombinant PfM18AAP, H-Glu-NHMec fluorogenic cleavage; 290,000 tested, 1.2% active; AID 1822; inhibition, % at 7.35 µM;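 active = inhibition above the campaign mean inhibition over all tested compounds plus 3 SD, cut at about 28% in these data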;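 note: 0% = plate median of test compound wells and 100% = 2 mM ZnCl2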
FXN GAA850 act: increases GAA850 frataxin promoter reporter activity. HEK293 lucGAA850 FXN promoter luciferase reporter, 24 h; percent of 10 µM SAHA response. activation, % at 6 µM. 360,000 tested, 0.56% active;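 active = activation above the average of all compounds screened plus 3 SD, cutoff fixed separately per campaign, cut at about 7.5% in these data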;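 note: 0% = DMSO wells and 100% = 10 µM SAHA wells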
SENP1 FRET inh: SENP1 (human) catalytic domain inhibition. recombinant SENP1 catalytic domain, CyPet-SUMO1-YPet FRET cleavage. inhibition, % at 10 µM. 360,000 tested, 0.21% active. AID 624204;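 active = inhibition at least 30% at 10 µM, raw YFP signal under a set limit, fluorescence ratio 0.5 to 1.5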;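 note: 0% = enzyme with DMSO and 100% = no enzyme wells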
Target sequence (Q9P0U3 419-644 limits assumed): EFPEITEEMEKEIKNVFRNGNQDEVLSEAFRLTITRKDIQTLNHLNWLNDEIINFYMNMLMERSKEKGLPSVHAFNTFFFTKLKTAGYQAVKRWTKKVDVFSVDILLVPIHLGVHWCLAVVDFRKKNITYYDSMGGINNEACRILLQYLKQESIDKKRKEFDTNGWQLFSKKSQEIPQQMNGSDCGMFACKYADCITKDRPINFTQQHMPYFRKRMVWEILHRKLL
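Material – human SENP1 catalytic domain · Input – SENP1 enzyme, 20 pM final · Compound dosing – single concentration of 10 µM compound, 0.5% DMSO final · Timing – enzyme reaction for 50 min at room temperature, dark · Measured by – FRET fluorescence in CFP and YFP emission channels · Control set – no-enzyme wells low, DMSO-plus-enzyme wells high control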
HDAC3 inhib: human HDAC3 inhibition | O15379 | recombinant HDAC3, fluorogenic peptide/trypsin coupled, fluorescence | inhibition, % at 8.3 µM | 320,000 tested, 0.15% active; in the data active = inhibition above about 26%, passing the limit was not always enough
AHR act: activators of human aryl hydrocarbon receptor; AHR-responsive luciferase reporter cells, luminescence; activation, % at 5 µM; 320,000 tested, 2.5% active; AID 2796; in the data active = activation above about 47%;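 note: 0% = vehicle wells and 100% = reference agonist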
The depositor's hits bear a star.

Screening CCc1ccc(-n2c(Cc3ccccc3)n[nH]c2=S)cc1 returned Fh CTSL1 inh -3, M18AAP inhibitor 10, FXN GAA850 act 1, SENP1 FRET inh 1, HDAC3 inhib -3 and AHR act 1.
`Cc1cc(N/N=C/c2c[nH]c3ccccc23)c2ccccc2n1` gave Fh CTSL1 inh 4, M18AAP inhibitor 3, FXN GAA850 act 3, SENP1 FRET inh 0, HDAC3 inhib -1 and AHR act 58*.
`CCNC(=S)NNC(=S)NCc1ccccc1` gave Fh CTSL1 inh -3, M18AAP inhibitor 32*, FXN GAA850 act 2, SENP1 FRET inh 2, HDAC3 inhib -6 and AHR act 2.
COc1cc2cccc(OC)c(=O)c2c(O)c1OC was read as Fh CTSL1 inh 8, M18AAP inhibitor 2, FXN GAA850 act 4, SENP1 FRET inh 0, HDAC3 inhib 5 and AHR act 7.
For CN=c1nc(-c2ccccc2)n(-c2ccccc2)s1 the results were Fh CTSL1 inh -6, FXN GAA850 act 0, SENP1 FRET inh 1, HDAC3 inhib 56* and AHR act 18.
For N#Cc1nc(COc2cccc(Cl)c2)oc1NCc1ccco1 the results were Fh CTSL1 inh -2, M18AAP inhibitor 0, FXN GAA850 act 4, SENP1 FRET inh -89, HDAC3 inhib 0 and AHR act 63*.
CNc1ncnc2c1ncn2[C@@H]1O[C@H](CO)[C@@H](O)[C@H]1O was read as Fh CTSL1 inh 4, FXN GAA850 act -2, SENP1 FRET inh 1, HDAC3 inhib -1 and AHR act 60*.
COc1cccc(OC)c1C(=O)Nc1nc2cc3c(cc2s1)OCO3 was read as Fh CTSL1 inh -3, M18AAP inhibitor 9, FXN GAA850 act 0, SENP1 FRET inh 1, HDAC3 inhib -16 and AHR act 54*.
`Cc1ccc(C(=O)COC(=O)CNC(=O)COc2ccccc2C)cc1C` gave Fh CTSL1 inh -11, M18AAP inhibitor -16, FXN GAA850 act 3, SENP1 FRET inh 0, HDAC3 inhib 5 and AHR act 0.
For COc1ccc(Cl)cc1NC(=O)NCc1ccc2c(c1)OCO2 the results were Fh CTSL1 inh 0, M18AAP inhibitor 0, FXN GAA850 act 0, SENP1 FRET inh 0, HDAC3 inhib 8 and AHR act 76*.
Cc1cc(SCC(=O)c2ccccc2)nc(=O)[nH]1 was read as Fh CTSL1 inh 1, M18AAP inhibitor 6, FXN GAA850 act 3, SENP1 FRET inh -30, HDAC3 inhib 45* and AHR act 12.
`COc1cc(CNC[C@H]2O[C@@H](n3cc(C)c(=O)[nH]c3=O)C[C@@H]2O)ccc1OCc1cccc(Cl)c1` gave FXN GAA850 act 0 and SENP1 FRET inh -2.
`CCN(CC)C(=O)c1cc(-c2ccc3c(c2)OCO3)on1` gave Fh CTSL1 inh -2, M18AAP inhibitor 0, FXN GAA850 act 5, SENP1 FRET inh 4, HDAC3 inhib -3 and AHR act 73*.
For Nc1nn(-c2cccc(F)n2)cc1-c1ccc(Cl)cc1 the results were M18AAP inhibitor 1, FXN GAA850 act 4 and SENP1 FRET inh 1.
For Nc1nonc1N/N=C/c1c(O)ccc2ccccc12 the results were Fh CTSL1 inh 7, M18AAP inhibitor 22, FXN GAA850 act 3, SENP1 FRET inh -22, HDAC3 inhib -3 and AHR act 14.
CCOC(=O)c1[nH]c2cc3c(cc2c1NC(=O)CN1CC(C)CC(C)C1)OCO3 (centres undefined) was read as Fh CTSL1 inh 3, M18AAP inhibitor 3, FXN GAA850 act -1, SENP1 FRET inh 3, HDAC3 inhib -13 and AHR act 56*.
For CC(C)n1c(=O)c2ccccc2n1S(C)(=O)=O the results were SENP1 FRET inh 1.
Screening O=c1[nH]c2ccccc2nc1/C=C/c1ccccc1 returned Fh CTSL1 inh 1, M18AAP inhibitor 0, FXN GAA850 act 3, SENP1 FRET inh -21, HDAC3 inhib 4 and AHR act 57*.
S=c1[nH]nc(-c2ccccc2Cl)n1CC1CCCO1 (centres undefined) was read as Fh CTSL1 inh 1, M18AAP inhibitor 5, FXN GAA850 act 3, SENP1 FRET inh 0, HDAC3 inhib 5 and AHR act 0.
Screening Cc1cccc(C(=O)NC(=S)NC(C)c2ccccc2)c1 (centres undefined) returned Fh CTSL1 inh -3, FXN GAA850 act 1, SENP1 FRET inh -1, HDAC3 inhib -5 and AHR act 1.
Screening O=C1NC(=S)S/C1=C\c1ccc(SCc2ccccc2)o1 returned Fh CTSL1 inh 2, M18AAP inhibitor 4, FXN GAA850 act 1, SENP1 FRET inh -6, HDAC3 inhib 8 and AHR act 47.
Screening CN(C)c1ccc(/C=N/NC(=O)CCCO)cc1 returned Fh CTSL1 inh 2, M18AAP inhibitor 2, FXN GAA850 act 4, SENP1 FRET inh -4, HDAC3 inhib -14 and AHR act 26.
For C=CCn1c(=N)n(CC(=O)c2ccc(Cl)cc2)c2ccccc21 the results were Fh CTSL1 inh -4, M18AAP inhibitor -3, FXN GAA850 act -1, SENP1 FRET inh 0, HDAC3 inhib 7 and AHR act 79*.
Screening O=C(c1ccccc1F)N1CCN(S(=O)(=O)c2ccc3c(c2)OCCO3)CC1 returned Fh CTSL1 inh -2, M18AAP inhibitor -1, FXN GAA850 act -1, SENP1 FRET inh -2, HDAC3 inhib 32* and AHR act -1.
Screening O=C(Cn1nc(C(=O)O)c2ccccc2c1=O)Nc1ccccc1C(F)(F)F returned Fh CTSL1 inh -2, M18AAP inhibitor 1, FXN GAA850 act 0, SENP1 FRET inh 4, HDAC3 inhib 0 and AHR act 2.
Screening O=C1c2cccc3cccc(c23)C(=O)N1CCN1CCN(C(=S)Nc2ccc(F)cc2)CC1 returned Fh CTSL1 inh 7, M18AAP inhibitor -8, HDAC3 inhib -3 and AHR act 106*.
Cc1ccc(-c2cc(C(=O)Nc3nccs3)c3ccccc3n2)c(C)c1 was read as Fh CTSL1 inh -1, M18AAP inhibitor 0, FXN GAA850 act -1, SENP1 FRET inh -1, HDAC3 inhib -8 and AHR act 46.
For CCN(CC)C(=O)C(=O)N/N=C/c1ccc(F)cc1 the results were Fh CTSL1 inh 3, M18AAP inhibitor -11, FXN GAA850 act 0, SENP1 FRET inh 3, HDAC3 inhib -4 and AHR act 1.
Cc1cccc(NC(=O)c2cccc3c2-c2ccccc2C3=O)n1 was read as Fh CTSL1 inh -2, M18AAP inhibitor 2, FXN GAA850 act 3, SENP1 FRET inh 0, HDAC3 inhib inconclusive and AHR act 5.
For COC(=O)c1ccc2[nH]c(C3(O)CCCCC3)c(C)c2c1 the results were FXN GAA850 act 6, SENP1 FRET inh -10, HDAC3 inhib 5 and AHR act 0.

Compound activity from PubChem BioAssay.
